Screens (PubChem)
CXCR6 inh – CXCR6 receptor inhibitors, primary screen, cell-based, beta-arrestin, luminescence, CHO-K1 PathHunter, 1536-well; inhibition, % at 20 µM; actives 0.36% (n = 360,000); AID 602244, 2012; in the data active = inhibition above about 34%, passing the limit was not always enough;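 also: antagonist mode with CXCL16 agonist at 10 nM final; 0% = 10 nM CXCL16 with DMSO and 100% = unstimulated wells without agonist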
APJ ag – agonists of human apelin receptor APJ, primary screen, CHO-K1 cells, PathHunter beta-arrestin, luminescence | AID 2520, 2010 | 0% DMSO wells, 100% apelin | actives 0.11% (n = 330,000) | P35414 | activation, % at 20 µM;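 active = activation more than six SD over the plate average, tested at 20 µM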;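 also: 0% = DMSO alone and 100% = apelin-13 at 10 nM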
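Material: CHO-K1 APJ beta-arrestin complementation cell line; Input: cell density 1000 per well; Incubation: compound stimulation 90 min at 25 °C, detection 60 min; Signal: luminescence from split beta-galactosidase complementation, Galacton Star/Emerald II substrate; Controls: DMSO-only wells as negative, 10 nM Apelin-13 as positive control.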
CCR6 antagonist – CCR6 receptor antagonists, primary screen, cell-based, CHO-K1, luminescence, beta-arrestin, uHTS; actives 0.49% (n = 340,000); CHO-K1 CCR6 PathHunter beta-arrestin, CCL20-stimulated; inhibition, % at 20 µM; C-C chemokine receptor type 6 (Homo sapiens), P51684;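 active = compounds whose inhibition of the agonist-driven luminescence signal at 20 µM reaches about 50%, limit read from the data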;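 also: cells stimulated with CCL20 at 14 nM final; plate controls were DMSO with CCL20 for no effect and DMSO without agonist for full effect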
Target sequence (P51684 whole entry, looked up): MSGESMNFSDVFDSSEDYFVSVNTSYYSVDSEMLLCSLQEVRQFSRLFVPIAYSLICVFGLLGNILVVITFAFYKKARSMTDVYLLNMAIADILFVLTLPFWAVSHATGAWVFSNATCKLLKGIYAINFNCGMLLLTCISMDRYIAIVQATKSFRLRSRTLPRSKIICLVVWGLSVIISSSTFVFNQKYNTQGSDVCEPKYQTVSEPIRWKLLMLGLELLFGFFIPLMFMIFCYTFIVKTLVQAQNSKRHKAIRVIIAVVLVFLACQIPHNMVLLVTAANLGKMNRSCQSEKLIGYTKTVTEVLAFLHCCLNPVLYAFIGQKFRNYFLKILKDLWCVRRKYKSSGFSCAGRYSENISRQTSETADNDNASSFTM
APJ antag – antagonists of human apelin receptor APJ, primary screen, CHO-K1 cells, beta-arrestin complementation, luminescence | inhibition, % at 20 µM | actives 0.32% (n = 330,000) | AID 2521, 2010;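 active = inhibition above about 40% at 20 µM, limit read from the data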;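 also: cells challenged with 10 nM apelin-13 agonist together with compound; plate controls were apelin-13 plus DMSO wells for no effect and DMSO wells lacking apelin-13 for full effect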
EBI2 antag – EBI2 receptor antagonists, beta-arrestin recruitment, primary screen, cell-based, luminescence, 7a,25-OHC stimulation, uHTS. G-protein coupled receptor 183 (Homo sapiens), P32249. 7a,25-OHC stimulated. inhibition, % at 5 µM. actives 0.81% (n = 360,000); in the data active = inhibition above about 38%;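 also: enzyme fragment complementation signal reports receptor beta-arrestin coupling in cells; 0% = agonist plus DMSO wells and 100% = wells without agonist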
APJ ag confirm – agonists of human apelin receptor APJ, confirmation, cell-based, single concentration, CHO-K1, beta-arrestin, luminescence | shares compounds with APJ ag | CHO-K1 APJ PathHunter beta-arrestin | activation, % at 20 µM | actives 10% (n = 310);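 active = activation above 40%, taking the highest of four retests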;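 also: plate controls were DMSO wells for no effect and apelin-13 at 10 nM for full effect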
* marks the source's active call; other numbers are inactive results; . = not tested or not shown. Sampled rows, rich in hits. Any-hit rate of the full collection: about 1.5%.

SMILES | CXCR6 inh | APJ ag | CCR6 antagonist | APJ antag | EBI2 antag | others
COC(=O)C1CN(C#N)N(c2ccc(Cl)cc2)C12c1ccccc1-c1ccccc12 (configuration not stated) | 23 | 2 | 32 | 21 | 53*
C=C1C(=O)OC2CC(C)C3C=CC(=O)C3(C)C(O)C12 (configuration not stated) | 29 | . | 47 | . | 47*
COc1ccc(OC(=O)N(C)C[C@@H]2OCc3cnnn3CCCC(=O)N([C@@H](C)CO)C[C@H]2C)cc1 | 1 | . | . | . | 0
NC(N)=N/N=C/c1ccc(N(c2ccccc2)c2ccccc2)cc1 | -13 | 40* | 15 | -20 | -8 | APJ ag confirm=30
COc1cccc(OCC(=O)N2CCN(C)CC2)c1 | 4 | -2 | -2 | -9 | -4
CC(N)C(=O)NC1C2C(=C(O)CC(O)C2O)C(=O)OC1(C)C(Cl)Cl (configuration not stated) | -2 | . | 1 | . | -6
COc1ccc(CN2Cc3cc(N4CCCCC4)ccc3-n3nncc3C2)cc1 | 0 | . | . | . | -8
COCCNC(=O)c1c(N)n(CCC(C)C)c2nc3ccccc3nc12 | -2 | -11 | 14 | 34 | 20
CN1C(=O)C(=Cc2ccc(N3CCOCC3)o2)C(=O)N(C)C1=S | 3 | -5 | 57* | 42* | 2
C[C@]12CC[C@@H](O)CC1=CCC1C2CC[C@]2(C)C(=O)[C@H](F)CC12 (some centres not stated) | 1 | -2 | -3 | 0 | 1
CC1(C)C[C@H]2C=C(C=O)[C@]3(C=O)C[C@]3(C)[C@H]2C1 | -3 | 31* | 30 | -26 | 4 | APJ ag confirm=33
O=C(COC(=O)c1cc(Br)cc(Br)c1O)NC12CC3CC(CC(C3)C1)C2 | -3 | . | . | . | -10
O=C1C(=O)c2ccccc2-c2ccccc21 | 22 | 37* | 34 | -3 | -60 | APJ ag confirm=42*
C=C(C)[C@@H]1[C@H]2OC(=O)[C@H]1[C@]1(O)C[C@H]3O[C@]34C(=O)O[C@H]2[C@]14C | 4 | . | 10 | . | -8
COC(=O)C1=C(c2ccc(-c3ccccc3)c(F)c2)C[C@@H]2CC[C@H]1N2C(=O)N1CCC(C)CC1 | 41* | -4 | 28 | 14 | 33
O=C1C(=O)c2cccc3cccc1c23 | 44* | -13 | 67* | 63* | 57*
O=C(Cn1c(=O)n(CC2CS2)c2ccccc21)N1CCCCCC1 (configuration not stated) | -5 | -5 | 62* | 8 | -9
ON1C2CCCCC2N(O)C1c1ccccc1F (configuration not stated) | 24 | -8 | 80* | 24 | -13
O=C1C=CC(=O)C=C1 | -4 | -1 | 79* | -2 | -9
CN1/C(=C\C=C\C2=[N+](C)c3ccc4ccccc4c3C2(C)C)C(C)(C)c2ccccc21 | . | -5 | . | 43* | .
O=C(c1ccccc1)C(CN1CCCC1)c1ccccc1 (configuration not stated) | 7 | . | 8 | . | -55
Cc1sc(-n2c(C)cc(C=C3C(=O)NC(=O)NC3=O)c2C)c(C#N)c1C | . | 11* | 1 | 9 | . | APJ ag confirm=21
CC1=CC(C)CC(C)OC(=O)CC(c2ccc(O)cc2)NC(=O)C(Cc2c(Br)[nH]c3ccccc23)N(C)C(=O)C(C)NC(=O)C(C)C1 (configuration not stated) | 10 | . | 19 | . | -34
O=C1C(Br)C2CCC1C2C(=O)O (configuration not stated) | -1 | . | . | . | -10
O=c1[nH]c(O)c(/C=C2/C=CC(c3cc(Cl)ccc3Cl)=N2)c(=O)[nH]1 | -6 | 19* | -6 | -58 | -4 | APJ ag confirm=30
SMILES | CXCR6 inh | APJ ag | CCR6 antagonist | APJ antag | EBI2 antag | others
CCN1/C(=C/C=C/C2=[N+](CC)c3ccccc3C2(C)C)C(C)(C)c2ccccc21 | 56* | . | . | . | 16
CCCSc1nc(O)c(CC)c(=O)n1C(C)CC (configuration not stated) | -3 | 60* | -7 | 13 | -15 | APJ ag confirm=62*
CC1CCN(C(CC(=O)c2ccccc2)C(=O)c2ccccc2)CC1 (configuration not stated) | 30 | . | 65* | . | 15
c1cncc(CNCCN2CCNCC2)c1 | -5 | . | 9 | . | -18
O=C(/C=C/c1ccccc1)N1Cc2ccccc2-n2nncc2C1 | -5 | . | . | . | 12
O=c1c2ccccc2[se]n1-c1ccccc1 | -3 | -1 | 15 | -3 | 62*
CCOC(=O)c1cc2ccccc2n1C1CCN(Cc2ccccc2)CC1 | 5 | . | . | . | 12
C=C(C=O)C[C@@H]1C[C@H](O)C2OC3C[C@]4(C)OC5/C=C\CC6OC7C(CC=CCC6OC5CCCC4OC3CC2O1)OC1CC2OC3CC(=O)OC3C[C@@H](C)C[C@@]2(C)OC1C[C@@H]7C (some centres not stated) | . | 21* | 47 | -12 | . | APJ ag confirm=19
CC(C)OCCCNC(=O)c1c(N)n(Cc2cccs2)c2nc3ccccc3nc12 | -1 | -5 | -11 | 21 | 71*
COCCCNC(=O)c1c(N)n(Cc2ccco2)c2nc3ccccc3nc12 | 5 | 0 | -3 | 6 | 10
CSCCC(c1nnnn1C1CCCCC1)N1CCC2(CC1)C(=O)NCN2c1ccccc1 (configuration not stated) | 4 | . | . | . | -7
O=C1NC(=O)N(CCc2ccc(F)cc2)C(=O)/C1=C\C=C\c1ccccc1 | -7 | . | -24 | . | 48*
Cc1cccc(OCC(=O)N2CCN(Cc3cccnc3)CC2)c1 | -4 | -1 | 1 | -17 | 11
CC1([N+](=O)[O-])COP(=O)(NC2CC2)OC1 (configuration not stated) | 1 | . | 8 | . | -5
O=C1NC(=O)C(=Cc2ccc(-c3ccc(Cl)cc3)o2)C(=O)N1 | 50* | 24 | 71* | -2 | 21
CN(C)c1ccc(/C=C/C=C2/C(=O)NC(=O)N(c3ccccc3)C2=O)cc1 | 46* | . | 66* | . | 27
CN(C)C(=O)Oc1ccc(OC(=O)c2ccccc2)cc1 | -5 | 0 | 3 | 8 | -8
COc1ccc(NC2Oc3cc4c(cc3C(c3cc(OC)c(OC)c(OC)c3)C2C)OCO4)cc1 (configuration not stated) | -8 | . | 0 | . | -7
CC1=Nc2ccccc2/C1=C/c1c(O)[nH]c(=O)[nH]c1=O | 8 | -3 | -2 | 13 | -1
CCOC(=O)C1(c2ccccc2)CCN(CCC(=O)Nc2ccc(C(=O)OC)cc2)CC1 | 2 | -2 | 14 | 10 | 13
